High-throughput results deposited in PubChem by several laboratories.
EP2 mod: EP2 receptor modulators, cAMP readout, primary screen, cell-based, HTRF cAMP, PGE2 stimulation | EP2-expressing cells, cAMP HTRF FRET, PGE2 co-stimulation | Prostaglandin E2 receptor EP2 subtype (Homo sapiens), P43116 | AID 940, 2007 | 0.83% of 260,000 active | induction, % at 25 µM;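 active = compounds whose cAMP rise, as percent of the full-agonist control response, exceeds 60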;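 also: rat C6 glioma line stably carrying human EP2 under a CMV promoter; the protocol text gives 20 µM as final concentration; 100% = response of wells given 1 µM PGE2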
Target sequence (P43116 whole entry, looked up): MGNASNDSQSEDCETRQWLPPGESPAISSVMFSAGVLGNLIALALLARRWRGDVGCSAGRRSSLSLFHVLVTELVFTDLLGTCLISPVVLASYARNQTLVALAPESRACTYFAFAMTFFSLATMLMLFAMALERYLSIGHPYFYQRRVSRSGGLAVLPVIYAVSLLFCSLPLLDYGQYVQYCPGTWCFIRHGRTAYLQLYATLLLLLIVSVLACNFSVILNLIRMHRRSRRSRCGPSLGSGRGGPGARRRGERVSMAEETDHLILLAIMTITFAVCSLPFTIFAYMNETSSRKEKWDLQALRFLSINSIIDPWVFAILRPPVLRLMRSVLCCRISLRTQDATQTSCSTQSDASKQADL
Hsp70 activator: Hsp70 transcriptional activators, primary screen, cell-based, HeLa, Hsp70 promoter luciferase, luminescence, 10 µM; HeLa Hsp70 promoter luciferase reporter; scaled: vehicle 0, proteasome-inhibitor control 100%; activation, % at 10 µM; 0.04% of 200,000 active; AID 1203, 2008;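 active = activation above the mean across all tested compounds plus 3 SD, cutoff set per campaign, cut at about 5.5% in these data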;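 also: 100% = MG132 at 30 µM as the positive control and 0% = DMSO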
Dynein cargo inh: inhibitors of GR-EGFP nuclear translocation, primary screen, dynein cargo transport inhibitor project, imaging, high-content, 3617.4 mouse cells. test concentration mostly 20 µM; stimulated with dexamethasone, 1 µM; hits give low values. z-score, hits read low. 0.47% of 220,000 active;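 active = plate z-score of nuclear minus cytoplasmic receptor signal below a set negative limit, without overly bright fluorescence or cell loss, cut at about -3.5 in these data, passing the limit was not always enough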;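 also: z-score of nuclear minus cytoplasmic ring GR-EGFP intensity difference per well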
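Buffer or medium – tet-free medium with charcoal-stripped serum · Signal – automated 10x imaging of fixed Hoechst-stained cells · Also added – dexamethasone agonist, 1.0 µM final, for 30 min · Incubation – induction 48 h, compound 1 h, agonist 30 min · Read-out – GR-EGFP nuclear translocation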
PGE2 EP2 inh: human EP2 receptor antagonists, primary screen, TR-FRET cAMP, C6 glioma cells; inhibition, % at 25 µM; C6 glioma cells expressing human EP2; cells stimulated with saturating PGE2; Prostaglandin E2 receptor EP2 subtype (Homo sapiens), P43116; 0.52% of 260,000 active;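 active = percent inhibition above 40 after rounding to a whole number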;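 also: rat C6 glioma host cells with rolipram phosphodiesterase inhibitor present; the protocol text gives 20 µM as final concentration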
Hsp70 act DR: Hsp70 transcriptional activators, dose response, cell-based, HeLa, Hsp70 promoter luciferase, luminescence, triplicate | AID 1252, 2008 | 10% of 70 active | calls only at 99 µM | HeLa hsp70.1pr-luc reporter | shares compounds with Hsp70 activator;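 active = over 50% activation at some tested dose; inactive = under 50% activation at every tested dose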
Dynein confirm: dynein cargo transport inhibitors, GR-EGFP translocation, confirmation, imaging, high-content imaging, GR-EGFP cells; 69% of 1,000 active; 3617.4 GR-EGFP nuclear translocation imaging, dexamethasone-induced; shares compounds with Dynein cargo inh; calls only at 20 µM;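 active = inhibition of receptor movement into the nucleus at or above a set limit in both runs, with normal cell brightness and cell count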;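 also: dexamethasone at 1 µM final in well for 30 min; nuclear minus cytoplasmic GR-EGFP mean intensity difference in channel 2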
An asterisk follows results filed as active; i = inactive; . = no result given; + = active, no number. A selection: hits, their analogues and other compounds. The true share with any hit is near 1.7%.

SMILES | EP2 mod | Hsp70 activator | Dynein cargo inh | PGE2 EP2 inh | Hsp70 act DR | Dynein confirm
COc1ccc(NC(=O)/C(Cl)=C(/Cl)S(=O)Cc2ccc(Cl)cc2)cn1 (configuration not stated) | -70.9 | 42.9* | -5.44* | 15.9 | i | .
COc1ccc(C(c2c(O)ccc3ccccc23)N2CCOCC2)c(OC)c1 (configuration not stated) | 9.9 | 6.4* | -1.29 | . | i | .
COc1ccc(NC(=S)NCCc2ccc(S(N)(=O)=O)cc2)c(OC)c1 | -73.5 | -0.3 | -0.653 | 17.5 | . | .
N#C/C(=C/c1ccc(N2CCCCC2)o1)c1cccc(F)c1 | 21.6 | 0.1 | -4.28 | 5.0 | . | i
COc1cc(OC)cc(C(=O)NC(=S)Nc2ccc(S(=O)(=O)Nc3nccs3)cc2)c1 | -130.7 | . | . | 30.8 | . | .
COc1ccc(CNC(=O)c2csc(Cc3ccccc3)n2)cc1 | -8.3 | -0.2 | 0.359 | 6.9 | . | .
CCOc1ccc(NC(=O)c2ccc(NC(=S)NC3CC3)cc2)cc1 | -28.4 | 9.4* | 0.203 | 2.8 | i | .
Cc1nn(C)c(C)c1NC(=O)c1ccc(S(=O)(=O)N(C)C)cc1 | 0.8 | 6.6* | -1.55 | 4.3 | i | .
CCc1ccc2[nH]c(=O)c(CN(CCN(C)C)C(=S)NCC3CCCO3)cc2c1 (configuration not stated) | -24.0 | . | . | 10.4 | . | .
O=C(Nc1cccc(-c2nc3ccccc3o2)c1)c1cccnc1 | -59.1 | -0.2 | -0.383 | 7.5 | . | .
COc1ccc2nc(SCC(=O)Nc3cc(C)ccc3C)c(C#N)cc2c1 | -21.5 | . | . | 19.2 | . | .
CCCOc1c(Br)cc(C(=O)NCC)cc1OC | 1.6 | 6.0* | 1.33 | 10.4 | i | .
N#C/C(=C/c1ccc(N2CCCCCC2)o1)c1ccc(Cl)cc1 | 3.7 | 6.3* | -6.15 | 8.1 | i | i
COC(=O)c1ccc2c(c1)C(C)(C)C(/C=C/c1ccccc1O)=[N+]2C | -3.8 | 8.4* | -3.2 | 3.0 | + | .
Cc1cc(C(=O)CCl)c(C)n1Cc1ccco1 | -1.3 | -0.1 | -6.01* | 6.3 | . | +
Cc1ccccc1NC(=O)c1oc2ccccc2c1C | -51.2 | . | . | 10.6 | . | .
CC(C)(C)C1C/C(=C/c2ccccn2)C(=O)/C(=C/c2ccccn2)C1 (configuration not stated) | -47.1 | 46.3* | -4.88* | 9.1 | + | .
CC1C/C(=C/c2ccccn2)C(=O)/C(=C/c2ccccn2)C1 (configuration not stated) | -82.3 | 314.0* | -5.77* | 6.6 | + | .
COc1ccc(C(CNC(=O)c2cc3ccccc3o2)N2CCCCC2)cc1 (configuration not stated) | 39.8 | 9.3* | 0.775 | 6.2 | i | .
O=C(Nc1ncc(Cc2ccccc2)s1)c1cc2ccccc2o1 | -18.0 | . | . | 3.1 | . | .
COc1ccc2[nH]c(=O)c(CN(CCCN(C)C)C(=S)Nc3ccc(C)cc3)cc2c1 | -45.5 | . | . | 14.1 | . | .
CCc1cc2ccc(C)c(C)c2nc1SCC(=O)Nc1c(C)[nH]c(=O)[nH]c1=O | 10.7 | . | . | 12.9 | . | .
O=Cc1s/c(=N\S(=O)(=O)c2ccccc2)n(CCCCl)c1Cl | -55.4 | 10.6* | -5.74* | 22.1 | i | +
CC1(C)CC(=O)/C(=C\c2cccc([N+](=O)[O-])c2)C(C)(C)N1 | 18.7 | -0.5 | -3.6* | 6.4 | . | +
C=CCSc1nccc(-c2nn(-c3ccc(C)cc3)ccc2=O)n1 | -15.3 | 16.5* | -0.965 | 13.7 | i | .
C[C@]12CC[C@@H]3c4ccc(O)cc4CC[C@H]3[C@@H]1C[C@@H](O)[C@@H]2O | -30.3 | -0.2 | -0.459 | 17.2 | . | .
CCC(=O)N1CCN(c2ccc(NC(=O)c3ccc([N+](=O)[O-])o3)cc2Cl)CC1 | -40.6 | 42.8* | -4.98* | 24.9 | i | +
CSc1nc(NN)c2c3c(sc2n1)CCC3 | -40.7 | . | . | 14.3 | . | .
CC(C)C1C(C#N)=C(N)Oc2n[nH]c(-c3cccs3)c21 (configuration not stated) | -38.1 | 0.1 | -0.901 | 14.9 | . | .
